Measured values taken from ChEMBL document CHEMBL3758107, “Lead optimization of the VU0486321 series of mGlu(1) PAMs. Part 2: SAR of alternative 3-methyl heterocycles and progress towards an in vivo tool” (Bioorg Med Chem Lett, 2016).

Key:
[1] = molecular target: T1, Metabotropic glutamate receptor 4 (Homo sapiens, UniProt Q14833); assay: Positive allosteric modulation of human mGlu4 receptor assessed as glutamate-induced calcium mobilization at 10 uM by cell based assay relative to PHCCC; assay type: functional
T1 sequence (Q14833 whole entry): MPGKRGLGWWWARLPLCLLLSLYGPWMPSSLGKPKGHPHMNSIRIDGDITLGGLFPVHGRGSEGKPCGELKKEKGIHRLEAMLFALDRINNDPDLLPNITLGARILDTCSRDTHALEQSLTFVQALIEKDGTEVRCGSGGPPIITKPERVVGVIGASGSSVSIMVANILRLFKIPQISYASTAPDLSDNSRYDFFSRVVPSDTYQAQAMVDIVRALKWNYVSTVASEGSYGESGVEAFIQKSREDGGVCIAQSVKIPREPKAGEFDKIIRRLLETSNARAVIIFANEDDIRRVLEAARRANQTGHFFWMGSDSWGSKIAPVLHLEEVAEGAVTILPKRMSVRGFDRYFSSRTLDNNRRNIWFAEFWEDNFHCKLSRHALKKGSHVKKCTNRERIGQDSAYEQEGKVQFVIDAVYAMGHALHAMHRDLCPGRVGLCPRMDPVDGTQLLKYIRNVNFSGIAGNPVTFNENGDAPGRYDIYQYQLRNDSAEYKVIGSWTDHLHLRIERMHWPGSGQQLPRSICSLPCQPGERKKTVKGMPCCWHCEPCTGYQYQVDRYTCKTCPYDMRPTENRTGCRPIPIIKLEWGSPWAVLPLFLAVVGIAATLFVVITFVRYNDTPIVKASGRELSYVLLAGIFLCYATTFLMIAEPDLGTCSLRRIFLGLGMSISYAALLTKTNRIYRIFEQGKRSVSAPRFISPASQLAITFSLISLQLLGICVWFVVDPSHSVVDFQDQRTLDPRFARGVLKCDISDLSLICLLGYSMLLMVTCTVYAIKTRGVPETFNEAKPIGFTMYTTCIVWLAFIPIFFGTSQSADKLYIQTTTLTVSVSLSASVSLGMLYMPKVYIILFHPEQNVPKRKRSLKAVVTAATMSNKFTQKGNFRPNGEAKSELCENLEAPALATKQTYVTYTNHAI

[2] = molecular target: T2, Metabotropic glutamate receptor 1 (Homo sapiens, UniProt Q13255); assay: Positive allosteric modulation of human mGlu1 receptor by cell based calcium mobilization; assay type: functional
In short: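 Calcium mobilization assay at mGlu1; EC50 and % Glu Max taken as the average of three independent experiments, each run in triplicate.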
Target sequence in this assay (Q13255 whole entry): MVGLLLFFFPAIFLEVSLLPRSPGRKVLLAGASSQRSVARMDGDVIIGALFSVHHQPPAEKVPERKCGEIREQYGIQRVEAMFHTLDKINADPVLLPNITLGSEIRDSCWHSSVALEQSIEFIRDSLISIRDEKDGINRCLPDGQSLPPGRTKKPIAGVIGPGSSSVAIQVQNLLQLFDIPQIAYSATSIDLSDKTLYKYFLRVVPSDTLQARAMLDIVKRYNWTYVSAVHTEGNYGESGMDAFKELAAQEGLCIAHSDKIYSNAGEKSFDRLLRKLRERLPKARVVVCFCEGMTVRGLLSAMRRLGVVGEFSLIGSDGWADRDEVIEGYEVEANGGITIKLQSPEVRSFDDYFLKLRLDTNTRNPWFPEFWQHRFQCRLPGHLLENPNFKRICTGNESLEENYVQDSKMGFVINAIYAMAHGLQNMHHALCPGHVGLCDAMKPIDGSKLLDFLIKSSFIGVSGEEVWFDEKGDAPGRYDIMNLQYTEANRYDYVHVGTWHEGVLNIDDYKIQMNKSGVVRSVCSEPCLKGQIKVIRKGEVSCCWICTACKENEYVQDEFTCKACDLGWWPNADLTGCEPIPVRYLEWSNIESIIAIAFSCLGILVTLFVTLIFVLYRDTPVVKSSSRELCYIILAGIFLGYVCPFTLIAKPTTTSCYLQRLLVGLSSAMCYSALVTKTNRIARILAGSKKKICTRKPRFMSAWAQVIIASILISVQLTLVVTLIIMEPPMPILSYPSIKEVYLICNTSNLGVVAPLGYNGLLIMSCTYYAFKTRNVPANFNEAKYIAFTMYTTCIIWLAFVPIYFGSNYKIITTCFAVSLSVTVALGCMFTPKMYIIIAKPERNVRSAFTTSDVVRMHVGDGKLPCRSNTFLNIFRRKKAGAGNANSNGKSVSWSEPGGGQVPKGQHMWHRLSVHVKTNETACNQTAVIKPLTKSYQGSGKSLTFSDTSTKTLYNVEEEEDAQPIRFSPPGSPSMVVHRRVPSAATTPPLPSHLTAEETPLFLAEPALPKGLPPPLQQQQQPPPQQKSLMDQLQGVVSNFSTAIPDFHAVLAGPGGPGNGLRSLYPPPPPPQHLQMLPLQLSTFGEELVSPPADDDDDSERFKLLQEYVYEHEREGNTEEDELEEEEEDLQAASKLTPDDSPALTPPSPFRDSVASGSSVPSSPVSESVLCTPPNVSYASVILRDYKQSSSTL

[3] = molecular target: T1, Metabotropic glutamate receptor 4; assay: Positive allosteric modulation of human mGlu4 receptor by cell based calcium mobilization; assay type: functional
[4] = molecular target: T2, Metabotropic glutamate receptor 1; assay: Positive allosteric modulation of human mGlu1 receptor at 10 uM by cell based calcium mobilization relative to glutamate; assay type: functional
In short: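 Calcium mobilization assay at mGlu1, tested at a single point of 10 μM; response given as % Glu Max.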
Target sequence in this assay (Q13255 19-1194 limits assumed): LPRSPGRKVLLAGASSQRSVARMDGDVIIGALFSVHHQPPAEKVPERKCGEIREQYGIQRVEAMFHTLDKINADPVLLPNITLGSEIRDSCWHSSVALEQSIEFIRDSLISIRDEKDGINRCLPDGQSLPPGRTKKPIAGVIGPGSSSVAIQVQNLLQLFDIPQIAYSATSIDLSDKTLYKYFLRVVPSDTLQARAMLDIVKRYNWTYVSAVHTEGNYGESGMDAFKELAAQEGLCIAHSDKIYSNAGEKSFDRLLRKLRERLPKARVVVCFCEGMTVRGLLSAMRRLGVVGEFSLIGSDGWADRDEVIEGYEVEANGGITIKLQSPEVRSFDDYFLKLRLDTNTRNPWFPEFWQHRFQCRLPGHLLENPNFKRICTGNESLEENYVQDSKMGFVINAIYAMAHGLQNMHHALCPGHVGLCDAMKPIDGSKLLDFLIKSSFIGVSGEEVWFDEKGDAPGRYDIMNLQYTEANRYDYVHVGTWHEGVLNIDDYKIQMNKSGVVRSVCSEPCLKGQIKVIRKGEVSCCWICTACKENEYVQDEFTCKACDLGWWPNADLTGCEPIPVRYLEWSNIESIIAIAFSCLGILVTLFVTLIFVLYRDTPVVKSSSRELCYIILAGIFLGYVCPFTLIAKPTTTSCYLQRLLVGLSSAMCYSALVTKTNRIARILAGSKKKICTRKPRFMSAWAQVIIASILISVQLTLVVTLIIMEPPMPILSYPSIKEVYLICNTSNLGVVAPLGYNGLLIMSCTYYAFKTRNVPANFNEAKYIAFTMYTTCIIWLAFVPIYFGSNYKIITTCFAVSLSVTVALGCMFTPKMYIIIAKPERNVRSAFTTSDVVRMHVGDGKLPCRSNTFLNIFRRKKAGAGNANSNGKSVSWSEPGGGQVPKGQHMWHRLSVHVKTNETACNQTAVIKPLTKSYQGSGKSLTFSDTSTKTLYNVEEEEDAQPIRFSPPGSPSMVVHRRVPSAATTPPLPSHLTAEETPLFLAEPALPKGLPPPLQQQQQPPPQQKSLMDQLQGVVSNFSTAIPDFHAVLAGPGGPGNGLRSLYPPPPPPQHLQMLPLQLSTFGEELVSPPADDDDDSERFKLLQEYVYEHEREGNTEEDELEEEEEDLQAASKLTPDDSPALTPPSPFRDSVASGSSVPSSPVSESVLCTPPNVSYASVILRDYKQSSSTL

Homo sapiens = organism: Homo sapiens; assay: Selectivity ratio of EC50 for human mGlu4 receptor to EC50 for human mGlu1 receptor

Structure (SMILES)	%max [1] [%]	EC50 ([2]; read-out: EC50) [nM]	EC50 [3] [nM]	%max [4] [%]	Ratio EC50 (Homo sapiens)	EC50 ([2]; read-out: pEC50 (converted)) [nM]
Cc1ocnc1C(=O)Nc1ccc(N2C(=O)c3ccc(F)cc3C2=O)cc1F				16		
Cc1ocnc1C(=O)Nc1ccc(N2C(=O)c3cccc(Cl)c3C2=O)cc1F				27		
Cc1scnc1C(=O)Nc1ccc(N2C(=O)c3ccc(Cl)cc3C2=O)cc1F				40		
Cc1cccc2c1C(=O)N(c1ccc(NC(=O)c3ncoc3C)c(F)c1)C2=O				20		
Cc1cn[nH]c1C(=O)Nc1ccc(N2C(=O)c3ccccc3C2=O)c(Cl)c1		1240		107		
Cc1ncoc1C(=O)Nc1ccc(N2C(=O)c3ccccc3C2=O)c(Cl)c1		> 10000				
Cc1ocnc1C(=O)Nc1ccc(N2C(=O)c3cccnc3C2=O)cc1F				9		
Cn1ccnc1C(=O)Nc1ccc(N2C(=O)c3cccc(F)c3C2=O)c(Cl)c1	42	> 10000	1090	43		
Cn1cccc1C(=O)Nc1ccc(N2C(=O)c3ccccc3C2=O)c(Cl)c1		5260		95		
CN1CCC[C@@H]1C(=O)Nc1ccc(N2C(=O)c3ccccc3C2=O)c(Cl)c1		> 10000				
Cc1ncsc1C(=O)Nc1ccc(N2C(=O)c3ccccc3C2=O)c(Cl)c1		> 10000				
Cc1ocnc1C(=O)Nc1ccc(N2C(=O)c3ccccc3C2=O)c(Cl)c1		1470		100		
Cc1ocnc1C(=O)Nc1ccc(N2C(=O)c3cccnc3C2=O)c(Cl)c1	45	1700	2530	91	> 5.9	
Cc1ccc2c(c1)C(=O)N(c1ccc(NC(=O)c3ncoc3C)c(F)c1)C2=O				14		
Cc1ocnc1C(=O)Nc1ccc(N2C(=O)c3ccccc3C2=O)cc1F				18		
Cc1scnc1C(=O)Nc1ccc(N2C(=O)c3ccc(F)cc3C2=O)cc1F				45		
Cc1scnc1C(=O)Nc1ccc(N2C(=O)c3cccnc3C2=O)cc1F				42		
Cc1scnc1C(=O)Nc1ccc(N2C(=O)c3cccc(F)c3C2=O)cc1F				43		

Structure (SMILES)	%max [1] [%]	EC50 ([2]; read-out: EC50) [nM]	EC50 [3] [nM]	%max [4] [%]	Ratio EC50 (Homo sapiens)	EC50 ([2]; read-out: pEC50 (converted)) [nM]
Cc1cccc2c1C(=O)N(c1ccc(NC(=O)c3nccn3C)cc1Cl)C2=O	32	> 10000	506	30		
Cc1scnc1C(=O)Nc1ccc(N2C(=O)c3ccccc3C2=O)cc1F				45		
Cc1ccsc1C(=O)Nc1ccc(N2C(=O)c3ccccc3C2=O)c(Cl)c1		1890		105		
Cc1cc[nH]c1C(=O)Nc1ccc(N2C(=O)c3ccccc3C2=O)c(Cl)c1		3420		95		3470
Cc1cn[nH]c1C(=O)Nc1ccc(N2C(=O)c3cccnc3C2=O)c(Cl)c1	27	> 10000	> 10000	37		
Cc1scnc1C(=O)Nc1ccc(N2C(=O)c3cccc(Cl)c3C2=O)c(Cl)c1	59	1370	> 10000	121		
Cc1ocnc1C(=O)Nc1ccc(N2C(=O)c3ccc(Cl)cc3C2=O)cc1F				25		
Cc1scnc1C(=O)Nc1ccc(N2C(=O)c3cccc(Cl)c3C2=O)cc1F				22		
Cc1cn[nH]c1C(=O)Nc1ccc(N2C(=O)c3cccc(C)c3C2=O)c(Cl)c1		4940	> 10000	110		
Cn1ccnc1C(=O)Nc1ccc(N2C(=O)c3cccnc3C2=O)c(Cl)c1		> 10000	> 10000	44		
CN1CCC[C@H]1C(=O)Nc1ccc(N2C(=O)c3ccccc3C2=O)c(Cl)c1		> 10000				
Cc1ocnc1C(=O)Nc1ccc(N2C(=O)c3cccc(F)c3C2=O)cc1F				36		
Cc1ccc2c(c1)C(=O)N(c1ccc(NC(=O)c3ncsc3C)c(F)c1)C2=O				36		
Cc1[nH]ccc1C(=O)Nc1ccc(N2C(=O)c3ccccc3C2=O)c(Cl)c1		> 10000				
Cc1sccc1C(=O)Nc1ccc(N2C(=O)c3ccccc3C2=O)c(Cl)c1		1510		105		
Cn1ccnc1C(=O)Nc1ccc(N2C(=O)c3cccc(Cl)c3C2=O)c(Cl)c1	30	> 10000	> 10000	30		
Cc1cn[nH]c1C(=O)Nc1ccc(N2C(=O)c3cccc(Cl)c3C2=O)c(Cl)c1		> 10000	> 10000	94		
Cc1cccc2c1C(=O)N(c1ccc(NC(=O)c3ncsc3C)c(F)c1)C2=O				17		

Further lines, results first:

%max [1] [%]	EC50 ([2]; read-out: EC50) [nM]	EC50 [3] [nM]	%max [4] [%]	Ratio EC50 (Homo sapiens)	EC50 ([2]; read-out: pEC50 (converted)) [nM]	Structure (SMILES)
36	141	642	93	4.6		Cc1ocnc1C(=O)Nc1ccc(N2C(=O)c3ccc(F)cc3C2=O)c(Cl)c1
63	673	1070	87	1.5		Cn1ccnc1C(=O)Nc1ccc(N2C(=O)c3ccc(F)cc3C2=O)c(Cl)c1
124	254	602	108	2.4		Cc1ccc2c(c1)C(=O)N(c1ccc(NC(=O)c3nccn3C)cc1Cl)C2=O
	191	> 10000	98			Cc1scnc1C(=O)Nc1ccc(N2C(=O)c3cccnc3C2=O)c(Cl)c1
52	63	306	98	4.9		Cc1scnc1C(=O)Nc1ccc(N2C(=O)c3ccc(F)cc3C2=O)c(Cl)c1
67	54	405	104	7.4		Cc1ocnc1C(=O)Nc1ccc(N2C(=O)c3ccc(Cl)cc3C2=O)c(Cl)c1
117	855	3380	113	3.9		Cc1cn[nH]c1C(=O)Nc1ccc(N2C(=O)c3ccc(Cl)cc3C2=O)c(Cl)c1
52	187	474	111	2.5		Cc1scnc1C(=O)Nc1ccc(N2C(=O)c3cccc(F)c3C2=O)c(Cl)c1
161	22	1120	86	51.1		Cc1ccc2c(c1)C(=O)N(c1ccc(NC(=O)c3ncsc3C)cc1Cl)C2=O
75	41	198	98	4.8		Cc1ccc2c(c1)C(=O)N(c1ccc(NC(=O)c3ncoc3C)cc1Cl)C2=O
39	469	519	91	0.9	479	Cc1cccc2c1C(=O)N(c1ccc(NC(=O)c3ncoc3C)cc1Cl)C2=O
169	51	1980	91	39.1		Cc1scnc1C(=O)Nc1ccc(N2C(=O)c3ccc(Cl)cc3C2=O)c(Cl)c1
59	632	6200	106	9.8		Cc1cn[nH]c1C(=O)Nc1ccc(N2C(=O)c3ccc(F)cc3C2=O)c(Cl)c1
	241	> 10000	98	1.7	1700	Cc1ocnc1C(=O)Nc1ccc(N2C(=O)c3cccc(F)c3C2=O)c(Cl)c1
75	232	1410	104	6.1		Cc1cccc2c1C(=O)N(c1ccc(NC(=O)c3ncsc3C)cc1Cl)C2=O
	599	> 10000	83		22.4	Cc1cn[nH]c1C(=O)Nc1ccc(N2C(=O)c3cccc(F)c3C2=O)c(Cl)c1
	374		59		355	Cn1ccnc1C(=O)Nc1ccc(N2C(=O)c3ccccc3C2=O)c(Cl)c1
	56		96		58.9	Cc1scnc1C(=O)Nc1ccc(N2C(=O)c3ccccc3C2=O)c(Cl)c1
